Source: ChEMBL document CHEMBL3611983, “Highly Potent and Selective MT2 Melatonin Receptor Full Agonists from Conformational Analysis of 1-Benzyl-2-acylaminomethyl-tetrahydroquinolines” (J Med Chem, 2015)

What was measured:
[1] = target: T1, Melatonin receptor type 1A (Homo sapiens, UniProt P48039); assay: Intrinsic activity at human MT1 receptor transfected in CHO cell membranes after 1 hr by [35S]GTPgammaS binding assay; assay type: functional
Summary of the method: (§1)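 Transfected CHO membranes at 20 μg/mL were incubated in 20 mM HEPES pH 7.4 with 100 mM NaCl, 3 μM GDP, 3 mM MgCl2 and 20 μg/mL saponin. 0.2 nM [35S]GTPγS was added and incubation ran 1 h at room temperature. Nonspecific binding was defined by 10 μM GTPγS, with 1 μM melatonin as reference. Filtration was on GF/B. Curves used 7 concentrations in duplicate, giving EC50 and Emax.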

[2] = target: T1, Melatonin receptor type 1A; assay: Displacement of 2-[125I]-Iodomelatonin from human MT1 receptor transfected in CHO cell membranes after 120 mins
Summary of the method: (§2)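 Membranes from CHO cells stably expressing the receptor were pelleted and homogenized in Tris 5 mM/EDTA 2 mM, then held at -80 °C. Assay buffer was 50 mM Tris-HCl pH 7.4 with 5 mM MgCl2. Radioligand was 20 pM, with nonspecific binding defined by 1 μM melatonin.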

[3] = test system: CHO; assay: (§3) Intrinsic activity at human MT2 receptor transfected in CHO cell membranes after 1 hr by [35S]GTPgammaS binding assay; summary of the method: as §1
[4] = as §3; summary of the method: as §1
[5] = Displacement of 2-[125I]-Iodomelatonin from human MT2 receptor transfected in CHO cell membranes after 120 mins; summary of the method: as §2
[6] = species: Homo sapiens; assay: Selectivity ratio of Ki for human MT1 receptor to Ki for human MT2 receptor

T1 sequence (P48039 whole entry): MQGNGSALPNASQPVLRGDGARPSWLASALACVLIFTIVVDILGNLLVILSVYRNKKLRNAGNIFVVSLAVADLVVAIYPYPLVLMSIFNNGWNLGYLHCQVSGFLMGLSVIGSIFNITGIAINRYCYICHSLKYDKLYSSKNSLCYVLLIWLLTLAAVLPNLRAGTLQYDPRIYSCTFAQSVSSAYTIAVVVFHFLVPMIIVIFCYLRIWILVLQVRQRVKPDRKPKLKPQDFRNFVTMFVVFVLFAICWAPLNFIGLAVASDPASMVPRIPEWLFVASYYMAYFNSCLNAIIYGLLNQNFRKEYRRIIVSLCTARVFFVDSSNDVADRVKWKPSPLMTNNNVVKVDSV

Structure (SMILES) | EC50 [1] | Emax [1] | Ki [2] | Emax [3] | EC50 [4] | Ki [5] | Ratio Ki [6]
CC(=O)NCC1CCc2ccccc2N1Cc1ccccc1 (racemic) | 31 nM | 35% | 45 nM | 60% | 0.4 nM | 0.04 nM | 
CCNC(=S)NCC1CCc2ccccc2N1 (racemic) | 2660 nM | 35% | 305 nM | 72% | 1430 nM | 90 nM | 
CCC(=O)NCc1ccc2c(OC)cccc2n1 |  |  | > 10000 nM |  |  | 4450 nM | 
CC(=O)NCC1CCc2ccccc2N1CCc1ccccc1 (racemic) |  |  | 171 nM | < 15% |  | 3 nM | 
CCC(=O)NCC1CCc2ccccc2N1CC(=O)NC (racemic) |  |  | > 10000 nM |  |  | 385 nM | 
CCC(=O)NCCC1CCc2ccccc2N1Cc1ccccc1 (racemic) |  |  | 326 nM | 59% | 4.7 nM | 1.6 nM | 
CCC(=O)NCC1CCc2ccc(OC)cc2N1Cc1ccccc1 (racemic) |  |  | 214 nM | 42% | 25 nM | 26 nM | 
O=C(NCC1CCc2ccccc2N1Cc1ccccc1)C1CCC1 (racemic) |  |  | 633 nM | < 15% |  | 6.2 nM | 
CCNC(=O)NCC1CCc2ccccc2N1 (racemic) | 2420 nM | 30% | 115 nM | 80% | 356 nM | 17 nM | 
CCCN1c2ccccc2CCC1CNC(C)=O (racemic) | 2 nM | 39% | 5.8 nM | 58% | 0.2 nM | 0.1 nM | 
CCC(=O)NCC1CCc2ccccc2N1Cc1ccccc1 (racemic) | 36 nM | 42% | 37 nM | 73% | 0.4 nM | 0.09 nM | > 400
CCNC(=S)NCC1CCc2c(cccc2OC)N1 (racemic) |  |  | > 1000 nM |  |  | > 1000 nM | 
CCNC(=O)NCC1CCc2c(OC)cccc2N1C (racemic) | 160 nM | 92% | 5 nM | 105% | 10 nM | 1.4 nM | 
O=C(NCC1CCc2ccccc2N1Cc1ccccc1)C1CC1 (racemic) |  |  | 291 nM | 38% | 0.3 nM | 0.2 nM | 
CCC(=O)NCC1CCc2ccccc2N1 (racemic) | 242 nM | 37% | 13 nM |  | 27 nM | 2.2 nM | 
CCNC(=O)NCC1CCc2c(OC)cccc2N1Cc1ccccc1 (racemic) | 393 nM | 44% | 132 nM | 107% | 13 nM | 2.9 nM | 
CC(=O)NC[C@H]1CCc2ccccc2N1Cc1ccccc1 | 192 nM | 52% | 45 nM | 80% | 1.9 nM | 0.1 nM | 
CCC(=O)NCC1CCc2ccccc2N1C (racemic) | 0.9 nM | 69% | 0.7 nM | 122% | 0.6 nM | 0.2 nM | 
CCNC(=O)NCC1CCc2c(cccc2OC)N1 (racemic) |  |  | 480 nM |  |  | 114 nM | 
CCC(=O)NCC1CCc2c(OC)cccc2N1Cc1ccccc1 (racemic) | 177 nM | 79% | 17 nM | 111% | 0.9 nM | 0.001 nM | > 10000
CCC(=O)NCC1CCc2cc(OC)ccc2N1Cc1ccccc1 (racemic) |  |  | 186 nM | 75% | 4.6 nM | 1.5 nM | 
CCNC(=S)NCC1CCc2ccccc2N1C (racemic) | 809 nM | 76% | 22 nM | 73% | 66 nM | 15 nM | 
CCC(=O)NCC1CCc2ccccc2N1c1ccccc1 (racemic) | 6.2 nM | 69% | 1.6 nM | 90% | 0.5 nM | 0.06 nM | 
CCC(=O)NCC1CCc2c(cccc2OC)N1 (racemic) | 906 nM | 70% | 57 nM | 98% | 165 nM | 21 nM | 
CCNC(=O)NCC1CCc2ccccc2N1C (racemic) | 110 nM | 69% | 5.3 nM | 97% | 6.2 nM | 3.4 nM | 
CCC(=O)NCC1CCc2c(OC)cccc2N1C (racemic) | 1.7 nM | 112% | 0.03 nM | 122% | 0.5 nM | 0.5 nM | 
CC(=O)NC[C@@H]1CCc2ccccc2N1Cc1ccccc1 |  |  | 122 nM | 60% | 19 nM | 6.2 nM | 
